Sampled rows, rich in hits. Any-hit rate of the full collection: about 0.99%.
STK33 inh: inhibitors of human STK33 kinase. inhibition, % at 10 µM. Q9BYT3. hit rate 0.073% among 320,000. AID 2661. purified STK33, MBP phosphorylation, ADP-Glo luminescence;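 active = inhibition at or above 25%, using the most active replicate where run in duplicate; inactive = inhibition below 25%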
Rin1-Abl PPI inh: blocks binding of human Rin1 to Abl; inhibition, % at 7.35 µM; P00519+Q13671; AID 588664; TR-FRET Rin1/Abl binding, biochemical; hit rate 0.4% among 360,000; in the data active = inhibition above about 5%, passing the limit was not always enough
GSK3beta inhib: human GSK3beta kinase inhibition; hit rate 0.038% among 300,000; activity score (negative = inhibition), % at 10 µM; GST-GSK3beta kinase, ADP-Glo luminescence, 60 min; active compounds read low; AID 2097;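 active = more than half of replicate wells score below -50%, meaning over 50% inhibition versus plate controls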;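 also: 0% = median DMSO wells and -100% = median GW8510 positive control wells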
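Test system: GST-fused GSK3beta enzyme, cell-free | Quantity: 1.6 ng GST-GSK3beta enzyme per well | Reagent: 25 µM ATP with peptide substrate | Schedule: 60 min enzyme reaction, room temperature | Signal: Luminescent ADP-Glo measurement of ADP formed | Read-out basis: Score relative to plate controls | Control set: DMSO and 20 µM GW8510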
Arr AP2 block: blocks beta-arrestin peptide binding to AP2 adaptin; FITC-arrestin peptide / GST-AP2 beads, flow cytometry; AP2 beta2 appendage carries R879A mutation; inhibition, % at 10 µM; hit rate 0.31% among 340,000; AID 504490;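 active = inhibition above a set limit, near 3 SD of compounds lacking own fluorescence, cut at about 54% in these data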;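 also: plate controls were DMSO wells for no effect and 5 µM unlabelled arrestin peptide for full effect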
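System: GST-AP2 R879A glutathione beads. Medium: PBS with 0.05% Tween 20 and 0.1% BSA. Also added: FITC-arrestin peptide, 50 nM. Incubation: 12 min plus 1 h, RT. Measured by: high-throughput flow cytometry of beads, ex 488, em 535 nm. Evaluation: percent drop in bead-associated FITC signal.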
GSK3A inh: blocks human GSK-3 alpha kinase; P49840; ADP-Glo luminescence, 60 min; inhibition, % at 10 µM; hit rate 0.1% among 320,000; AID 2650;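 active = more than half of replicates show inhibition above 20%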;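 also: GST-tagged GSK-3 alpha with peptide substrate and 25 µM ATP; 0% = DMSO neutral wells and 100% = GW8510 positive control wells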
Target sequence (P49840 whole entry, looked up): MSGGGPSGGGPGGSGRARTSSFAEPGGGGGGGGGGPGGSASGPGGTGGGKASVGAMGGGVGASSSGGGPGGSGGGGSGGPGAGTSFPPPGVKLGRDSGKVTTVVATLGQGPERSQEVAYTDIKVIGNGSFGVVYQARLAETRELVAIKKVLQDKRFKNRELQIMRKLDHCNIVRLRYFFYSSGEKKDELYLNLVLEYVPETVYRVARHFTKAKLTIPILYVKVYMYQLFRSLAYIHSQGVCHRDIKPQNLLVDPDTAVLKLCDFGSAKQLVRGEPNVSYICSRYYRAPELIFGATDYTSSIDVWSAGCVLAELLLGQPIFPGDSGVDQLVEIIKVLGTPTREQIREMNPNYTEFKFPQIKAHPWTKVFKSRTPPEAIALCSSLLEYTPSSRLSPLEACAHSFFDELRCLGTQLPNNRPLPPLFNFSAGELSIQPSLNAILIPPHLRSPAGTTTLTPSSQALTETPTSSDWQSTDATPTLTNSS
DYRK1A inh: Dyrk1A (rat) kinase inhibition. Q63470. ADP-Glo luminescence, NFATc1 peptide. inhibition, % at 12.5 µM. hit rate 0.43% among 310,000. AID 504441; in the data active = inhibition above about 50%;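 also: plate controls were vehicle with enzyme for no effect and no enzyme for full effect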
ADP-Glo artifact: ADP-Glo luciferase interference, Dyrk1A counter-screen; AID 588348; ADP-Glo luciferase artifact assay, no Dyrk1A, luminescence; shares compounds with DYRK1A inh; 1,300 tested, under 10 active; AC50, µM (highest dose often 12 µM), without a hit: top-dose activity change, negative = inhibition;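 active = fitted half-maximal dose AC50 no more than ten times the top valid tested dose, with luminescence dropping as dose rises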
* hit, by the source's call; nt = not tested or not shown; ! = a repeat was not active.

SMILES | STK33 inh | Rin1-Abl PPI inh | GSK3beta inhib | Arr AP2 block | GSK3A inh | DYRK1A inh | ADP-Glo artifact
O=C(Nc1ccccc1NC(=O)c1ccccc1Cl)c1ccccc1Cl | 0 | -4 | 0 | 36 | -1 | nt | nt
Nc1nc(NCc2ccc(Cl)cc2)nc(NCCO)c1[N+](=O)[O-] | -2 | 1 | -1 | 3 | 13 | 40 | nt
COc1ccc(-n2c(C)nc3cc(C(=O)NCc4ccco4)ccc32)cc1 | 1 | -1 | 0 | -3 | -1 | 51* | 11%
O=Cc1ccc(Oc2cnccn2)cc1 | -2 | -4 | 2 | 33 | nt | 1 | nt
CC1CCc2nc(NC(=O)c3ccc(N4C(=O)CCC4=O)cc3)sc2C1 (configuration not stated) | 2 | 3 | 1 | 4 | 1 | 56* | 6%
c1cncc(-c2nc3ccccc3[nH]2)c1 | 5 | -3 | -1 | -2 | -2 | 51* | 10%
CCN(CCc1ccccc1)c1ccc2c(c1)C1CC2CCN1Cc1ccccc1 (configuration not stated) | nt | 1 | nt | nt | nt | nt | nt
CC(=O)Nc1cccc(-c2cnc(N)c(C(=O)c3cccnc3)n2)c1 | 13 | -5 | nt | 15 | 89* | 88* | 13%
CCO/C(=C/c1sc2ccc(OC)cc2[n+]1CCCS(=O)(=O)[O-])CC | 1 | -1 | 0 | -1 | 4 | 57* | 9%
CC(=O)N1c2ccc(S(=O)(=O)NCC3CCC(C(=O)NC4CCCCC4)CC3)cc2CC1C (configuration not stated) | -1 | 4 | -4 | -9 | -1 | nt | nt
CC(=O)Nc1nc(C)c(-c2csc(Nc3ccc(O)cc3)n2)s1 | 13 | -5 | nt | 35 | 24 | 76* | 8%
CCOC(=O)C1CCCN(c2c(NCC3CCCN3CC)c(=O)c2=O)C1 (configuration not stated) | -2 | -1 | 4 | 4 | 1 | 18 | nt
NC(=O)c1nsc(C(=O)N(c2ccccc2F)C(C(=O)NCc2ccc(F)cc2)c2ccc(O)cc2)c1N (configuration not stated) | 0 | 2 | 1 | 3 | 0 | -8 | nt
O=[N+]([O-])c1ccc(O)c(C=NNc2ccc(S(=O)(=O)O)cc2)c1 | nt | 4 | nt | -4 | nt | 73* | 9%
c1csc(CNc2ncnc3ccc(-c4ccoc4)cc23)c1 | 2 | -1 | nt | -6 | 1 | 74* | 10%
O=C(NC(=S)N1CCOCC1)c1cn(-c2ccccc2)nc1-c1ccc(F)cc1 | nt | 2 | nt | -24 | nt | 0 | nt
CCC(C)(CC(=O)Nc1nccs1)c1ccccc1 (configuration not stated) | -1 | -1 | -1 | 13 | 0 | -1 | nt
COc1ccc(Cl)cc1C(=O)NNC(=O)c1ccc(F)c(S(=O)(=O)N2CCOCC2)c1 | -1 | -1 | nt | -3 | -4 | 0 | nt
Cc1c(O)ccc2c(CN(C)Cc3ccccc3)cc(=O)oc12 | -1 | -1 | -2 | -12 | 5 | 59* | 8%
COc1ccc(CCN(C)C(=O)C2CCN(C(=O)Nc3ccccc3)CC2)cc1OC | -2 | 2 | 1 | -2 | 2 | 10 | nt
COc1ccc2[nH]c3c(c2c1)CCNC3=O | -1 | -2 | 12 | 2 | 2 | 65* | 10%
Cc1ccc(C(=O)Nc2ccccc2N2CCCCC2)cc1 | 1 | 0 | 1 | 10 | -1 | 4 | nt
CC(C)c1ccc(NC2CCCN(C(=O)c3cnsn3)C2)cc1 (configuration not stated) | -1 | -3 | 6 | -10 | 1 | -2 | nt
c1cnc2ccc(-c3ccc4ncccc4c3)cc2c1 | 12 | 0 | 1 | 13 | -1 | 87* | 9%
Cc1ccc(-c2nc3ccc(Cl)cn3c2Cc2cccc(Cl)c2)cc1 | nt | 6 | nt | nt | nt | nt | nt
SMILES | STK33 inh | Rin1-Abl PPI inh | GSK3beta inhib | Arr AP2 block | GSK3A inh | DYRK1A inh | ADP-Glo artifact
C(=N\NC1=Nc2cccc3cccc1c23)/c1ccccn1 | nt | -3 | 2 | 1 | nt | 53* | 9%
CCOc1ccc(N(CC(=O)NCc2ccc(F)cc2)C(=O)CCC(=O)Nc2nccs2)cc1 | 0 | -2 | 0 | 14 | -1 | -3 | nt
CSCC(=O)Nc1nc(-c2ccc3c(c2)OCCO3)cs1 | 0 | 1 | -3 | -9 | 2 | 68* | 8%
Cc1oc2ncnc(N)c2c1C | 1 | -2 | -5 | 25 | 2 | 50* | 8%
C=CCOc1nc2c(c(=O)n(C)c(=O)n2C)n1Cc1ccccc1 | -1 | 4 | 1 | 10 | 1 | -2 | nt
CCCC[n+]1ccc(-c2nc3ccc([N+](=O)[O-])cc3[nH]2)cc1 | 1 | -4 | 0 | -3 | 23 | 83* | 12%
NC(=O)c1ccc(NC(=O)COC(=O)c2ccc(Br)c(S(=O)(=O)N3CCOCC3)c2)cc1 | nt | 4 | nt | 8 | nt | 1 | nt
COc1ccccc1-c1sc2ccccc2c1C#Cc1ccc(N(C)C)cc1 | 0 | 4 | nt | 30 | -2 | 51* | 8%
COc1cccc(OC2(C)CCN(Cc3cccn3-c3nccs3)C2)c1 (configuration not stated) | nt | 0 | nt | nt | nt | nt | nt
CN(Cc1ccccc1)c1nc2nonc2nc1N1CCCC(CN2CCCC2=O)C1 (configuration not stated) | 1 | -3 | 1 | 4 | -2 | 1 | nt
NC(N)=NC(=O)c1nc(Cl)c(N)nc1N | 2 | 0 | 0 | -3 | 0 | 64*! | 9%
CC1(C(=O)NCCC#N)CCN1C(=O)CC(c1ccccc1)c1ccccc1 (configuration not stated) | nt | -1 | nt | nt | nt | nt | nt
Cc1ccc(OCCOC(=O)c2cccc(S(=O)(=O)N3CC(C)OC(C)C3)c2)cc1 (configuration not stated) | -1 | 2 | nt | 0 | 1 | nt | nt
CCN(C(=O)COC(=O)c1ccc(SC)cc1OC)C1CCS(=O)(=O)C1 (configuration not stated) | -1 | 1 | nt | -3 | 0 | -3 | nt
CCOc1ccc(C2CC(c3cccc(OC)c3)Nc3nc(N)nn32)cc1 (configuration not stated) | 0 | 3 | 2 | 20 | nt | 58* | 9%
CC1(C)Cc2cccc(C(=O)Nc3ccncc3)c2O1 | 10 | 2 | 1 | 2 | 73* | 46 | nt
C=CCc1ccc(OCCOc2ccc(/C=N/n3cnnc3)cc2OCC)c(OC)c1 | -1 | -4 | 2 | 9 | -5 | 60* | 10%
N#C/C(=C\c1ccc(O)c(Br)c1)C(=O)N1CCCCC1 | -1 | -2 | 1 | -16 | 0 | 41 | nt
COc1ccc(OC)c(C2=Nn3c(nnc3-c3ccco3)SC2)c1 | -1 | -6 | 1 | -4 | 5 | 74* | 9%
COc1cc(/C=C2\SC(=Nc3ccccc3)NC2=O)cc(Cl)c1O | 7 | 0 | -4 | -12 | 7 | 51* | 10%
COc1ccc(-c2cc(NCCc3ccncc3)n3ncnc3n2)cc1 | 0 | -2 | 1 | 1 | 18 | 51* | 5%

Bioassay records as filed in PubChem.
